This is an account of results in ChEMBL document CHEMBL1138118, “Synthesis and anti-HSV-1 activity of quinolonic acyclovir analogues” (Bioorg Med Chem Lett, 2006).

A value given as a limit tells only on which side of the number the result lay.

For assay [1], the system named is Vero. The experiment in a line: Cytotoxicity against Vero cells by MTT assay. As to conditions: Chlorocebus sabaeus. Type of assay: functional. The gist of the method:
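Uninfected Vero monolayers were exposed to a range of compound concentrations for 72 h at 37 °C. MTT ([…]) was then added for 4 h at 37 °C, followed by 10% SDS/0.01 N HCl overnight. Absorbance was read at 540 nm against a 690 nm reference. CC50 is the concentration reducing host-cell viability by 50%.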

In assay [2] the test system is Human alphaherpesvirus 1. Nature of the assay: Antiviral activity against HSV1 in vero cells. The conditions noted are these: Human alphaherpesvirus 1, Vero. Type of assay: functional, organism-based. The method in brief: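 Yield reduction: confluent Vero cells were infected with HSV-1 ACR-29 at moi 1 pfu/cell for 1 h at 37 °C, washed, then given medium with varying compound concentrations. At 20 h they were freeze-thawed three times and spun at 400g for 10 min at 4 °C. Titre was read by plaque assay under 1% methylcellulose for 72 h with crystal violet stain. EC50 is the concentration inhibiting virus yield by 50%.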

Assay [3] relates to Human alphaherpesvirus 1. Nature of the assay: Antiviral activity against HSV1 at 50 uM. The assay is classed as functional. As to conditions: Human alphaherpesvirus 1, ACR-29. The method in brief:
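Vero cells (DMEM, 2% heat-inactivated FBS, 8% calf serum) were infected with HSV-1 strain ACR-29 at 1 PFU/cell for 2 h at 37 °C. The inoculum was then replaced with medium containing compound at 50 µM. After 3 days at 37 °C in 5% CO₂, supernatant titre (TCID50/mL) was measured by endpoint dilution (Reed–Muench) against untreated controls. Means of triplicates.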

For assay [4], the system named is Vero. Nature of the assay: Selectivity index (CC50/EC50) in Vero cells. The assay is classed as functional. The gist of the method:
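Ratio of CC50 (uninfected Vero, 72 h exposure) to EC50 (HSV-1 ACR-29 virus-yield inhibition in Vero); the two were determined in parallel.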

For assay [5], the system named is Human alphaherpesvirus 1. The experiment in a line: Antiviral activity against HSV1 at 10 uM. As to conditions: Human alphaherpesvirus 1, ACR-29. Type of assay: functional. The gist of the method:
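Vero cells (DMEM with 2% heat-inactivated FBS plus 8% calf serum) infected with HSV-1 strain ACR-29 at 1 PFU/cell for 2 h at 37 °C. The inoculum was replaced with medium containing compound at 10 µM; untreated infected controls got medium only. After 3 days at 37 °C in 5% CO2, supernatant titre was read by endpoint dilution (TCID50/mL, Reed-Muench). Values are means of triplicates.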

In the assay on Vero [1], `CCOC(=O)c1cn(COCCO)c2cc(Cl)ccc2c1=O` came in with a cytotoxic concentration (CC50) of 1200 µM. This molecule had an EC50 in the assay on Human alphaherpesvirus 1 [2] of 0.87 µM. This molecule gave an inhibition at 50 µM in the assay on Human alphaherpesvirus 1 [3] of 99%. In the assay on Vero [4], this molecule yielded a Selectivity index of 1375.
For `Cc1ccc2c(=O)c(C(=O)O)cn(COCCO)c2c1`, in the assay on Human alphaherpesvirus 1 [3], the inhibition at 50 µM came to 79%.
`O=C(O)c1cn(COCCO)c2cc(F)ccc2c1=O`: the cytotoxic concentration (CC50) in the assay with Vero [1] is more than 500 µM. This molecule had an EC50 with Human alphaherpesvirus 1 [2] of 1.4 µM. The inhibition at 50 µM in the assay on Human alphaherpesvirus 1 [3] is 97%. This molecule also showed a Selectivity index in the assay with Vero [4] of more than 357.
In the assay on Human alphaherpesvirus 1 [3], `O=C(O)c1cn(COCCO)c2cc([N+](=O)[O-])ccc2c1=O` yielded an inhibition at 50 µM of 77%.
`CCOC(=O)c1cn(COCCO)c2ccc(F)cc2c1=O` registered a CC50 in the assay with Vero [1] of more than 500 µM. This molecule came in with an EC50 in the assay with Human alphaherpesvirus 1 [2] of 2.3 µM. Also, at 50 µM the inhibition with Human alphaherpesvirus 1 [3] was 97%. For the same molecule, in the assay with Vero [4], the Selectivity index is recorded as more than 217.
As to `COc1ccc2c(=O)c(C(=O)O)cn(COCCO)c2c1`, in the assay with Human alphaherpesvirus 1 [3], at 50 µM the inhibition was 79%.
`CCOC(=O)c1cn(COCCO)c2cc([N+](=O)[O-])ccc2c1=O` gave an inhibition at 50 µM in the assay with Human alphaherpesvirus 1 [3] of 77%.
In the case of `Cc1ccc2c(c1)c(=O)c(C(=O)O)cn2COCCO`, in the assay with Vero [1], the CC50 is more than 500 µM. Moreover, in the assay on Human alphaherpesvirus 1 [2], the EC50 is 2.2 µM. Besides, in the assay on Human alphaherpesvirus 1 [3], at 50 µM the inhibition was 93%. The molecule further returned a Selectivity index in the assay with Vero [4] of more than 227.
In the assay with Human alphaherpesvirus 1 [3], `O=C(O)c1cn(COCCO)c2ccc(F)cc2c1=O` returned an inhibition at 50 µM of 70%.
For `O=C(O)c1cn(COCCO)c2ccc(Br)cc2c1=O`, the inhibition at 50 µM in the assay with Human alphaherpesvirus 1 [3] stood at 58%.
In turn, `CCOC(=O)c1cn(COCCO)c2cc(C)ccc2c1=O` gave an inhibition at 50 µM in the assay with Human alphaherpesvirus 1 [3] of 77%.
Turning to `CCOC(=O)c1cn(COCCO)c2ccc(Br)cc2c1=O`, in the assay with Human alphaherpesvirus 1 [3], 50 µM produced 84% inhibition.
The molecule `CCOC(=O)c1cn(COCCO)c2ccc([N+](=O)[O-])cc2c1=O` had a CC50 in the assay on Vero [1] of 960 µM. In the assay on Human alphaherpesvirus 1 [2], a half-maximal effect (EC50) was put at 1.5 µM. In addition, testing at 50 µM with Human alphaherpesvirus 1 [3] gave an inhibition of 95%. Further, the Selectivity index in the assay on Vero [4] is 640.
`CCOC(=O)c1cn(COCCO)c2cc(OC)ccc2c1=O` returned an inhibition at 50 µM in the assay on Human alphaherpesvirus 1 [3] of 89%.
Consider `O=C(O)c1cn(COCCO)c2cc(Cl)ccc2c1=O`, for which the CC50 in the assay on Vero [1] was 1200 µM. Also, a half-maximal response in the assay with Human alphaherpesvirus 1 [2] (EC50) required 0.7 µM. Moreover, in the assay with Human alphaherpesvirus 1 [3], at 50 µM the inhibition was 96%. In the assay on Vero [4], this molecule had a Selectivity index of 1714.
`CCOC(=O)c1cn(COCCO)c2ccc(C)cc2c1=O` displayed an inhibition at 50 µM in the assay on Human alphaherpesvirus 1 [3] of 82%.
`O=C(O)c1cn(COCCO)c2ccc(Cl)cc2c1=O`: half-maximal cytotoxicity with Vero [1] (CC50) was put at 1400 µM. Besides, the EC50 in the assay with Human alphaherpesvirus 1 [2] came out at 1.1 µM. Besides, testing at 50 µM in the assay on Human alphaherpesvirus 1 [3] gave an inhibition of 98%. This molecule also displayed a Selectivity index in the assay on Vero [4] of 1273.
On to `O=C(O)c1cn(COCCO)c2ccc([N+](=O)[O-])cc2c1=O`, for which the inhibition at 50 µM with Human alphaherpesvirus 1 [3] stood at 70%.
For the molecule `COc1ccc2c(c1)c(=O)c(C(=O)O)cn2COCCO`, in the assay with Human alphaherpesvirus 1 [3], testing at 50 µM gave an inhibition of 89%.
Still for that read-out and setting: the figure for `CCOC(=O)c1cn(COCCO)c2cc(F)ccc2c1=O` is 65%.
On to `CCOC(=O)c1cn(COCCO)c2ccc(Cl)cc2c1=O`, for which the CC50 in the assay with Vero [1] is 1250 µM. Besides, in the assay with Human alphaherpesvirus 1 [2], the EC50 came to 0.8 µM. Further, in the assay on Human alphaherpesvirus 1 [3], testing at 50 µM gave an inhibition of 97%. This molecule also showed a Selectivity index with Vero [4] of 1562.
For `CCOC(=O)c1cn(COCCO)c2ccc(OC)cc2c1=O`, the CC50 in the assay on Vero [1] is more than 500 µM. For the same molecule, it took 3.2 µM to reach a half-maximal effect in the assay with Human alphaherpesvirus 1 [2] (EC50). In the assay with Human alphaherpesvirus 1 [3], this molecule displayed an inhibition at 50 µM of 99%. Moreover, the Selectivity index in the assay on Vero [4] was more than 156.
In the assay on Vero [1], `Nc1nc2c(ncn2COCCO)c(=O)[nH]1` [ACYCLOVIR] displayed a CC50 of 960 µM. For the same molecule, the midpoint of the response in the assay on Human alphaherpesvirus 1 [2], the EC50, lay at 1.09 µM. In addition, the Selectivity index with Vero [4] is recorded as 880. Besides, the inhibition at 10 µM with Human alphaherpesvirus 1 [5] worked out at 96%.

As a reminder, the CC50 is the concentration giving 50% cytotoxicity. One may read the EC50 as the concentration needed to bring the measured effect to its halfway point. Read a low EC50 as a more potent agent. Usually inhibition stands for how much of the control response was suppressed. A higher inhibition goes with a response far below the control.
